Converted amounts (≈) assume the structure as drawn.
System: Mycobacterium tuberculosis variant bovis
Assay: Growth inhibition of Mycobacterium bovis BCG 1173P2
Type: functional, Mycobacterium bovis BCG str. Pasteur 1173P2
Outline: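 Broth microdilution in 7H9 Middlebrook medium with 0.2% glycerol, 0.5% Tween 80 and OADC. Uses two-fold serial dilutions and about 10^5 bacteria/ml, incubated at 37 °C. Resazurin 0.01% was added at day 8 and incubated overnight, then read as OD 570 minus 630 nm. MIC was taken as the lowest concentration preventing the blue-to-pink change.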

Row | SMILES | MIC99 | MIC50
1 | Cc1cn([C@@H]2C[C@H](O)[C@@H](CNC(=S)Nc3ccc(Cl)c(Cl)c3)O2)c(=O)[nH]c1=O | 25 µg/mL (≈ 56.1 µM) | 
2 | Cc1cn([C@@H]2C[C@H](O)[C@@H](CNC(=S)Nc3ccc(Cl)c(C(F)(F)F)c3)O2)c(=O)[nH]c1=O | 20 µg/mL (≈ 41.8 µM) | 
3 | Cc1cn([C@@H]2C[C@H](O)[C@@H](CNC(=S)Nc3ccc4c(c3)C(=O)OC43c4ccc(O)cc4Oc4cc(O)ccc43)O2)c(=O)[nH]c1=O | > 150 µg/mL | 
4 | Cc1cn([C@@H]2C[C@H](O)[C@@H](CNC(=S)NCCc3ccc(Cl)c(Cl)c3)O2)c(=O)[nH]c1=O | 50 µg/mL (≈ 106 µM) | 
5 | Cc1cn([C@@H]2C[C@H](O)[C@@H](CNC(=O)Nc3ccc(Cl)c(C(F)(F)F)c3)O2)c(=O)[nH]c1=O |  | 40 µg/mL (≈ 86.4 µM)
6 | Cc1cn([C@@H]2C[C@H](O)[C@@H](CNC(=S)NCc3ccc(Cl)c(C(F)(F)F)c3)O2)c(=O)[nH]c1=O | 40 µg/mL (≈ 81.2 µM) | 
7 | Cc1cn([C@@H]2CC[C@@H](CNC(=S)Nc3ccc(Cl)c(C(F)(F)F)c3)O2)c(=O)[nH]c1=O | 40 µg/mL (≈ 86.4 µM) | 
8 | Cc1cn([C@@H]2C=C[C@@H](CNC(=S)Nc3ccc(Cl)c(C(F)(F)F)c3)O2)c(=O)[nH]c1=O | 100 µg/mL (≈ 217 µM) | 
9 | Cc1cn([C@@H]2C[C@H](O)[C@@H](CNC(=O)Nc3ccc(Cl)c(Cl)c3)O2)c(=O)[nH]c1=O |  | 40 µg/mL (≈ 93.2 µM)
10 | Cc1cn([C@@H]2C[C@H](O)[C@@H](CN)O2)c(=O)[nH]c1=O | > 40 µg/mL | 
